Source: ChEMBL document CHEMBL5233202, “Metabolically stable apelin-analogues, incorporating cyclohexylalanine and homoarginine, as potent apelin receptor activators” (RSC Med Chem, 2021)
Non-standard residues stand in square brackets, D forms with d. Residues, ends and D or L forms follow the SMILES beside them. Phe(4-Br) = N[C@@H](Cc1ccc(Br)cc1)C(=O)O; NMeCha = CN[C@@H](CC1CCCCC1)C(=O)O; hArg = N=C(N)NCCCC[C@H](N)C(=O)O; Cha = N[C@@H](CC1CCCCC1)C(=O)O; NMeL = CN[C@@H](CC(C)C)C(=O)O; Nle = CCCC[C@H](N)C(=O)O; Aib = CC(C)(N)C(=O)O

Columns and labels:
[1] = Protein binding in pooled human plasma at 100 uM incubated for 3 hrs by equilibrium dialysis method; format: ADME, cell-free; settings: read-out: PPB (converted)
In short: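 Equilibrium dialysis. DMSO stock (1 mM) diluted to 100 μM final in 55% pooled human plasma stabilized with EDTA and MLN-4760, dialyzed against PBS pH 7.4 at 37 °C, 120 rpm, 3 h. Retentate diluted with PBS and dialysate with plasma, then quenched with 10% TFA/acetonitrile. Dans-YVG internal standard added, centrifuged, LC-MS.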

[2] = Stability in human plasma assessed as half life at 1 mM measured for 24 hrs by LC-MS analysis; format: ADME, cell-free
In short: (§1)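 Plasma (20 μL, human or murine) prewarmed to 37 °C, then 5 μL of 1 mM peptide added and incubated at 37 °C. Samples quenched at 1, 3, 6 and 24 h with 6 M GuHCl/80% ACN and Dans-YVG internal standard, centrifuged, solid-phase extracted and analyzed by LC-MS. Peptide/standard peak-area ratio normalized to 0 h; triplicates.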

Apelin receptor [3] = target: T1, Apelin receptor (Homo sapiens, UniProt P35414); experiment: Activation of recombinant human APJ receptor expressed in rat Chem-5 cells assessed as increase in Ca2+ mobilization by FLIPR Calcium 6-QF fluorescent dye based assay; format: cell-based
T1 sequence (P35414 whole entry): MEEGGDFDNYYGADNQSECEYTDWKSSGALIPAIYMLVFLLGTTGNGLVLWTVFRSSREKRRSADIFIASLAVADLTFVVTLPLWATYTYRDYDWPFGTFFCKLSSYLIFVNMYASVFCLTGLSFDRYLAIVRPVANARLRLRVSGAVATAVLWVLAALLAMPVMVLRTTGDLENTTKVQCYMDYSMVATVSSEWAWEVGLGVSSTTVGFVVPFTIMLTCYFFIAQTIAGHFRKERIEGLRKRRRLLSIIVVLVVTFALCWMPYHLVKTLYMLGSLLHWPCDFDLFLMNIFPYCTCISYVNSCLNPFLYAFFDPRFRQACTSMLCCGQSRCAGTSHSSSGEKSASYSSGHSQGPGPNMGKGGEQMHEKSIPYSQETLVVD
In short: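 Frozen Chem-5 cells stably expressing human APJ, thawed per supplier protocol, loaded 1 h with Calcium 6-QF dye in HBSS/20 mM HEPES/0.2% DMSO/2.5 mM probenecid, pH 7.6. Cells washed three times and rested 10 min, then read on FLIPR. Agonist response taken as maximum fluorescence change over baseline. pEC50 from four-parameter logistic fit; triplicates.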

Mus musculus [4] = experiment: Hypotensive effect in anesthetized wild type mouse assessed as total time duration of hypotensive effect at 1.4 uM/Kg, iv administered via right jugular vein measured for 60 mins; format: functional; settings: 1 h
In short: (§2)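 Anesthetized mice received peptide at 1.4 μM kg−1 body weight, or equal-volume saline, by injection into the right jugular vein (n = 3). HR, MABP, SBP and DBP were recorded from blood pressure traces and reported as mean ± S.E.M.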

Neprilysin [5] = target: T2, Neprilysin (Homo sapiens, UniProt P08473); experiment: (§3) Proteolytic stability assessed as recombinant human NEP-mediated compound degradation by measuring half life incubated for 24 hrs by LC-MS analysis; format: ADME; settings: 24 h
T2 sequence (P08473 whole entry): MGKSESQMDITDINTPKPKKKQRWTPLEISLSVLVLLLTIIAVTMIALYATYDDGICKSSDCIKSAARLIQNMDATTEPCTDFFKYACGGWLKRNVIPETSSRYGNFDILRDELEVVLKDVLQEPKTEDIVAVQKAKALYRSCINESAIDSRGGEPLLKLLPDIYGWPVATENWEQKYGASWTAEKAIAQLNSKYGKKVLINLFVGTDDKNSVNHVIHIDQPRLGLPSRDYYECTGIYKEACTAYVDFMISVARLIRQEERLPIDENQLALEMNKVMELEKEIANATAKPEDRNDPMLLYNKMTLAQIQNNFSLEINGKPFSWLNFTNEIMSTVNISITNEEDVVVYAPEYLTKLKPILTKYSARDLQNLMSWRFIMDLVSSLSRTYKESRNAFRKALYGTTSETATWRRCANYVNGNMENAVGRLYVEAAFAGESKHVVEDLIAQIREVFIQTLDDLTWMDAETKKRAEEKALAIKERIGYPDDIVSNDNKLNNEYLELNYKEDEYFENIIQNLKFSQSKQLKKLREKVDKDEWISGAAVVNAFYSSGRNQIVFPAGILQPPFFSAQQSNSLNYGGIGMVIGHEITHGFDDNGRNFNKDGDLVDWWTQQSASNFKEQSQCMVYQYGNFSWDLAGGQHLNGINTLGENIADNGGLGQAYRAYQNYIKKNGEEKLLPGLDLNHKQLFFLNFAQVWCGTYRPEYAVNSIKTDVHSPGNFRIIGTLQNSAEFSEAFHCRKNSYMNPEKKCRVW

Mus musculus [6] = experiment: Hypotensive effect in anesthetized wild type mouse assessed as change in mean arterial blood pressure at 1.4 uM/Kg, iv administered via right jugular vein measured for 60 mins; format: functional; settings: 1 h; in short: as §2
Neprilysin [7] = target: T2, Neprilysin; experiment: Proteolytic stability assessed as recombinant human NEP-mediated compound degradation incubated for 24 hrs by LC-MS analysis; format: ADME
In short: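 Recombinant human NEP diluted to 2 ng μL−1 in NEP-B buffer and preincubated 10 min at 37 °C. Peptide (1 mM aqueous solution) added and incubated at 37 °C. Aliquots taken at 0, 2, 10, 20 and 48 h, quenched and quantified by LC-MS; triplicate per time point.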

Apelin receptor [8] = target: T3, Apelin receptor (Rattus norvegicus, UniProt Q9JHG3); experiment: Displacement of [125I]-pyr-1-apelin-13 from EGFP tagged rat apelin receptor expressed in CHO cell membrane incubated for 3 hrs by gamma counter analysis; format: cell membranes
T3 sequence (Q9JHG3 whole entry): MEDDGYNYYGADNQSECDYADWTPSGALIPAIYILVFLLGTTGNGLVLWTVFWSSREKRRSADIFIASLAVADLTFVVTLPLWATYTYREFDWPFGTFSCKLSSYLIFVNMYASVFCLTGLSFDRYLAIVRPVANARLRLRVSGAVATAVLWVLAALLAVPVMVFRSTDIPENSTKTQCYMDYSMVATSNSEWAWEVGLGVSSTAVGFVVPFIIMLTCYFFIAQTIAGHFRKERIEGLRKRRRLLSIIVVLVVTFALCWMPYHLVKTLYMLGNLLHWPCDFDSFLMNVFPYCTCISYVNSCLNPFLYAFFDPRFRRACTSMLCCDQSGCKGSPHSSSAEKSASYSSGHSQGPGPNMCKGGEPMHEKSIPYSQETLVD
In short: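 Crude membranes (1 μg/assay) from CHO cells stably expressing wild-type rat APJ-EGFP, incubated 3 h at 20 °C with 0.2 nM [125I]-pyr-1-apelin-13 (Lys8 Bolton–Hunter monoiodinated) and competitor at various concentrations. Binding buffer: 50 mM HEPES, 5 mM MgCl2, 1% BSA, pH 7.5. Quenched with cold buffer, GF/C filtered and washed, gamma counted; triplicates.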

[9] = Stability in mouse plasma assessed as half life at 1 mM measured for 24 hrs by LC-MS analysis; format: ADME, cell-free; in short: as §1
Neprilysin (NEP) = Neprilysin (NEP) (Homo sapiens, UniProt P08473); experiment: as §3; format: ADME; settings: recombinant human neprilysin (NEP)
Neprilysin (NEP), sequence (P08473 whole entry): as the sequence (P08473 whole entry) above

Row | SMILES | fraction unbound at 3 h, 100 µM [1] | half-life at 1000 µM [2] | EC50 (Apelin receptor [3]) | Time (Mus musculus [4]) | t1/2 (Neprilysin [5]) | Activity (Mus musculus [6]) | Stability (Neprilysin [7]) | Ki (Apelin receptor [8]) | half-life at 1000 µM [9] | half-life (Neprilysin (NEP))
1 | CCCC[C@H](NC(=O)[C@@H]1CCCN1C(=O)CNC(=O)[C@H](CCCCN)NC(=O)[C@H](Cc1c[nH]cn1)NC(=O)[C@H](CO)NC(=O)[C@H](CC(C)C)NC(=O)[C@H](CCCNC(=N)N)NC(=O)[C@@H]1CCCN1C(=O)[C@H](CCCNC(=N)N)NC(=O)[C@H](CCC(N)=O)NC(=O)[C@H](CCCNC(=N)N)NC(=O)[C@H](CCCNC(=N)N)NC(=O)[C@H](Cc1ccccc1)NC(=O)[C@@H](N)CCCCN)C(=O)NC(C)(C)C(=O)N[C@@H](Cc1ccc(Br)cc1)C(=O)O (H-KFRRQRPRLSHKGP[Nle][Aib][Phe(4-Br)]-OH) | 0.43 | 0.9 h | 4.27 nM | 33 min | 10.95 h | 10.24 mmHg |  |  |  | 
2 | CCCC[C@H](NC(=O)[C@@H]1CCCN1C(=O)CNC(=O)[C@H](CCCCN)NC(=O)[C@H](Cc1c[nH]cn1)NC(=O)[C@H](CO)NC(=O)[C@H](CC1CCCCC1)N(C)C(=O)[C@H](CCCNC(=N)N)NC(=O)[C@@H]1CCCN1C(=O)[C@H](CCCNC(=N)N)NC(=O)[C@H](CCC(N)=O)NC(=O)[C@H](CCCNC(=N)N)NC(=O)[C@H](CCCNC(=N)N)NC(=O)[C@H](Cc1ccccc1)NC(=O)[C@@H](N)CCCCN)C(=O)NC(C)(C)C(=O)N[C@@H](Cc1ccc(Br)cc1)C(=O)O (H-KFRRQRPR[NMeCha]SHKGP[Nle][Aib][Phe(4-Br)]-OH) | 0.32 | 2.9 h | 16.2 nM | 60 min |  | 28.83 mmHg | Stable | 2 nM | 0.44 h | 
3 | CCCC[C@H](NC(=O)[C@@H]1CCCN1C(=O)CNC(=O)[C@H](CCCCN)NC(=O)[C@H](Cc1c[nH]cn1)NC(=O)[C@H](CO)NC(=O)[C@H](CC(C)C)N(C)C(=O)[C@H](CCCNC(=N)N)NC(=O)[C@@H]1CCCN1C(=O)[C@H](CCCNC(=N)N)NC(=O)[C@H](CCC(N)=O)NC(=O)[C@H](CCCNC(=N)N)NC(=O)[C@H](CCCNC(=N)N)NC(=O)[C@H](Cc1ccccc1)NC(=O)[C@@H](N)CCCCN)C(=O)NC(C)(C)C(=O)N[C@@H](Cc1ccc(Br)cc1)C(=O)O (H-KFRRQRPR[NMeL]SHKGP[Nle][Aib][Phe(4-Br)]-OH) | 0.45 | 8.29 h | 2.75 nM | 60 min |  | 31.98 mmHg |  |  | 0.99 h | > 48 h
4 | CCCC[C@H](NC(=O)[C@@H]1CCCN1C(=O)CNC(=O)[C@H](CCCCN)NC(=O)[C@H](Cc1c[nH]cn1)NC(=O)[C@H](CO)NC(=O)[C@H](CC(C)C)NC(=O)[C@H](CCCCNC(=N)N)NC(=O)[C@@H]1CCCN1C(=O)[C@H](CCCNC(=N)N)NC(=O)[C@H](CCC(N)=O)NC(=O)[C@H](CCCNC(=N)N)NC(=O)[C@H](CCCNC(=N)N)NC(=O)[C@H](Cc1ccccc1)NC(=O)[C@@H](N)CCCCN)C(=O)NC(C)(C)C(=O)N[C@@H](Cc1ccc(Br)cc1)C(=O)O (H-KFRRQRP[hArg]LSHKGP[Nle][Aib][Phe(4-Br)]-OH) |  | 3.06 h | 6.76 nM | 60 min |  | 40.45 mmHg |  | 0.832 nM |  | 40.6 h
5 | CCCC[C@H](NC(=O)[C@@H]1CCCN1C(=O)CNC(=O)[C@H](CCCCN)NC(=O)[C@H](Cc1c[nH]cn1)NC(=O)[C@H](CO)NC(=O)[C@H](CC1CCCCC1)NC(=O)[C@H](CCCCNC(=N)N)NC(=O)[C@@H]1CCCN1C(=O)[C@H](CCCNC(=N)N)NC(=O)[C@H](CCC(N)=O)NC(=O)[C@H](CCCNC(=N)N)NC(=O)[C@H](CCCNC(=N)N)NC(=O)[C@H](Cc1ccccc1)NC(=O)[C@@H](N)CCCCN)C(=O)NC(C)(C)C(=O)N[C@@H](Cc1ccc(Br)cc1)C(=O)O (H-KFRRQRP[hArg][Cha]SHKGP[Nle][Aib][Phe(4-Br)]-OH) | 0.35 | 6.28 h | 4.37 nM | 60 min |  | 44.9 mmHg |  | 1.1 nM | 0.52 h | 46.4 h
6 | CCCC[C@H](NC(=O)[C@@H]1CCCN1C(=O)CNC(=O)[C@H](CCCCN)NC(=O)[C@H](Cc1c[nH]cn1)NC(=O)[C@H](CO)NC(=O)[C@H](CC1CCCCC1)N(C)C(=O)[C@H](CCCCNC(=N)N)NC(=O)[C@@H]1CCCN1C(=O)[C@H](CCCNC(=N)N)NC(=O)[C@H](CCC(N)=O)NC(=O)[C@H](CCCNC(=N)N)NC(=O)[C@H](CCCNC(=N)N)NC(=O)[C@H](Cc1ccccc1)NC(=O)[C@@H](N)CCCCN)C(=O)NC(C)(C)C(=O)N[C@@H](Cc1ccc(Br)cc1)C(=O)O (H-KFRRQRP[hArg][NMeCha]SHKGP[Nle][Aib][Phe(4-Br)]-OH) | 0.31 | 3.41 h | 72.4 nM | 60 min |  | 47.57 mmHg | Stable | 0.646 nM | 0.36 h | 
7 | CCCC[C@H](NC(=O)[C@@H]1CCCN1C(=O)CNC(=O)[C@H](CCCCN)NC(=O)[C@H](Cc1c[nH]cn1)NC(=O)[C@H](CO)NC(=O)[C@H](CC(C)C)N(C)C(=O)[C@H](CCCCNC(=N)N)NC(=O)[C@@H]1CCCN1C(=O)[C@H](CCCNC(=N)N)NC(=O)[C@H](CCC(N)=O)NC(=O)[C@H](CCCNC(=N)N)NC(=O)[C@H](CCCNC(=N)N)NC(=O)[C@H](Cc1ccccc1)NC(=O)[C@@H](N)CCCCN)C(=O)NC(C)(C)C(=O)N[C@@H](Cc1ccc(Br)cc1)C(=O)O (H-KFRRQRP[hArg][NMeL]SHKGP[Nle][Aib][Phe(4-Br)]-OH) |  | 5.63 h | 275 nM | 60 min |  | 34.69 mmHg | Stable | 1.41 nM | 0.38 h | 
